# An excerpt weighted towards active compounds, which were near 2.6% of everything screened.
# SENP8 block-1: blocks human SENP8 cleavage of Nedd8 substrate; AID 602440; inhibition, % at 20 µM; recombinant SENP8, Nedd8 substrate fluorescence; 360,000 compounds, 0.64% hits; Q96LD8; in the data active means inhibition mostly above about 40%, no sharp cut-off; inactive means mostly below about 27%
# SENP8 block-2: inhibitors of human SENP8 protease. Q96LD8. purified SENP8, Z-RLRGG-aminoluciferin cleavage, luminescence. inhibition, % at 10 µM. 330,000 compounds, 1.2% hits; in the data active means inhibition above about 50%
# SENP7 inh: blocks the human protease SENP7 | 330,000 compounds, 1.5% hits | AID 434973 | Q9BQF6 | recombinant SENP7, Z-RLRGG-aminoluciferin luminescence, 40 min | inhibition, % at 5 µM;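 active means inhibition above about 50% at the single test dose, limit read from the data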;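 further: plate controls were DMSO with enzyme for no effect and no enzyme buffer wells for full effect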
# Platelet DG rel: modulates dense granule release in human platelets; human platelet-rich plasma, SFLLRN dense granule ATP release, luminescence; inhibition, %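 (compounds screened at 7.5 µM in platelet-rich plasma)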; 300,000 compounds, 0.22% hits;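 active means mean replicate score, as percent of positive control, at or above 50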
# SENP6 inh: SENP6 protease inhibition; Recombinant SENP6 catalytic domain, aminoluciferin luminescence; inhibition, % at 10 µM; 330,000 compounds, 1.8% hits; AID 2599;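 active means inhibition above about 50% at the single tested dose, limit read from the data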;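 further: plate controls were DMSO wells with enzyme for no effect and DMSO wells lacking enzyme for full effect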
# Target sequence (Q9GZR1 628-1112 limits assumed): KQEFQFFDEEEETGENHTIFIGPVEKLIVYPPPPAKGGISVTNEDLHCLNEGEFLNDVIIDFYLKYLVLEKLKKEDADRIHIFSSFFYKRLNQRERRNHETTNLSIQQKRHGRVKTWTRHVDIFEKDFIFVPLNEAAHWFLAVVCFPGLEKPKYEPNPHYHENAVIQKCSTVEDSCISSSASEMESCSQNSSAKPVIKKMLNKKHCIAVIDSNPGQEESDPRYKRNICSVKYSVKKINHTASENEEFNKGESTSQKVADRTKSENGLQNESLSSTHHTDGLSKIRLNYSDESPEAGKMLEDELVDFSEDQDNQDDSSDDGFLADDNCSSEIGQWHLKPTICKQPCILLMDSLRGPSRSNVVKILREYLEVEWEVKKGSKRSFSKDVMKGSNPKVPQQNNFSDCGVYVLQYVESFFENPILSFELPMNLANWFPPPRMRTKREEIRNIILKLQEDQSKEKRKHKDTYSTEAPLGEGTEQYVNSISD
# SENP1 FRET inh: SENP1 (human) catalytic domain inhibition | inhibition, % at 10 µM | recombinant SENP1 catalytic domain, CyPet-SUMO1-YPet FRET cleavage | 360,000 compounds, 0.21% hits;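 active means inhibition at least 30% at 10 µM, raw YFP signal under a set limit, fluorescence ratio 0.5 to 1.5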;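 further: 0% = enzyme with DMSO and 100% = no enzyme wells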
#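 Test system: recombinant human SENP1 catalytic domain, His6-tagged / Medium: pH 8 Tris buffer with EDTA, NaCl, BME, BSA, NP40, catalase / Also added: SUMO1 FRET substrate flanked by Cypet and Ypet, 25 nM / Times: 50 min reaction at room temperature / Signal: FRET, CFP and YFP emission / Control set: no-enzyme low control and enzyme-plus-DMSO high control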
# SENP8 conf: human SENP8 inhibition, confirmed; 6,200 compounds, 40% hits; AID 488912; inhibition, % at 12.5 µM; shares compounds with SENP7 inh; Recombinant SENP8, Z-RLRGG-aminoluciferin luminescence, 60 min;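 active means mean inhibition across replicates above about 50%, limit read from the data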
# SENP6 confirm: confirmation of human SENP6 protease inhibitors | shares compounds with SENP7 inh | inhibition, % at 12.5 µM | 6,200 compounds, 58% hits | recombinant SENP6, Z-RLRGG-aminoluciferin luminescence | AID 488915
# SENP7 confirm: human SENP7 inhibition, confirmed; shares compounds with SENP7 inh; recombinant SENP7, Z-RLRGG-aminoluciferin luminescence, 40 min; inhibition, % at 12.5 µM; 6,200 compounds, 69% hits; AID 488917
# Casp3 select: selectivity test for SENP inhibitors: human caspase-3 inhibition; shares compounds with SENP7 inh; purified caspase-3, Z-DEVD-aminoluciferin luminescence, 60 min; inhibition, % at 12.5 µM; 6,200 compounds, 60% hits; AID 488918;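 active means mean inhibition above about 50%, limit read from the data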;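 further: plate controls were enzyme with DMSO for no effect and wells without caspase-3 for full effect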
# Target sequence (P42574 28-227 limits assumed): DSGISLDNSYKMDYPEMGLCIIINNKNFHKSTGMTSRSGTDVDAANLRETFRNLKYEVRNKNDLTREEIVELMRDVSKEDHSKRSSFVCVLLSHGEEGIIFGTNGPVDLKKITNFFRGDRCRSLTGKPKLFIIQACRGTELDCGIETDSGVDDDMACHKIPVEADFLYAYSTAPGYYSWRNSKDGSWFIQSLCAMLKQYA
# Luc interf: interferes with luciferase luminescence in SENP counter-screen | shares compounds with SENP7 inh | Pre-incubated SENP8/Z-RLRGG-aminoluciferin, luciferase luminescence interference | inhibition, % at 12.5 µM | 6,200 compounds, 39% hits | AID 488919;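 active means mean inhibition above about 50% when retested at one dose, limit read from the data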;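 further: plate controls were DMSO wells with completed reaction for no effect and substrate without enzyme for full effect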
# * = called active by the depositor; i = inactive; . = not tested or not shown.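 How the source made its calls, unless noted: active means mean inhibition above about 50% in the one-dose retest (limit read from the data); inactive means the rest.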
SMILES,SENP8 block-1,SENP8 block-2,SENP7 inh,Platelet DG rel,SENP6 inh,SENP1 FRET inh,SENP8 conf,SENP6 confirm,SENP7 confirm,Casp3 select,Luc interf
N/C(=N\OC(=O)c1ccccc1[N+](=O)[O-])c1cccnc1,24.7,-4.6,-4.7,6.3,-9.6,-36.8,.,.,.,.,.
O=C(NC1CCOc2ccccc21)C1CCCC1 (stereo not drawn),5.5,5.1,1.9,-0.5,-7.1,2.2,.,.,.,.,.
CCOc1ccc(OCCNC(=O)c2ccc3c(c2)nnn3CC)cc1,0.5,3.7,-5.3,.,-19.4,-3.6,.,.,.,.,.
Cc1ccc(C2(C)NC(=O)N(CC(=O)N3c4ccccc4NC(=O)CC3C)C2=O)cc1 (stereo not drawn),13.2,-2.0,-3.9,.,9.8,-13.4,.,.,.,.,.
O=C(/C=C/c1cccs1)Nc1cccc(NC(=O)/C=C/c2cccs2)n1,-49.4,-10.9,-8.3,-8.5,5.9,-3.8,.,.,.,.,.
CC1CCCN(C(=O)c2ccc(-c3ccccc3Cl)o2)C1 (stereo not drawn),7.8,21.4,16.3,-17.5,50.3*,-0.2,32.1,28.8,58.6*,26.0,16.5
C/C(=N\NC(=O)c1cc2c(s1)CCC(C)C2)c1ccc[nH]1 (stereo not drawn),-272.9,5.1,69.7*,.,6.5,-4.9,-11.4,1.9,81.2*,58.8*,12.7
O=C(COC(=O)c1ccccc1[N+](=O)[O-])c1ccc(C2CCCCC2)cc1,12.4,88.8*,97.5*,3.0,89.5*,-2.4,12.0,77.1*,51.8*,79.0*,15.6
COc1cc(OC)c(C2Nc3cccc4cccc(c34)N2)c(OC)c1,-290.3,23.2,4.8,0.7,58.4*,-14.4,15.2,25.8,1.1,-3.2,-3.5
Cc1cccc(NC(=O)c2cccc(OC(=S)N3CCOCC3)c2)c1,9.2,21.5,27.9,3.6,37.5,0.6,.,.,.,.,.
COc1cccc(C(=O)Nc2cccc(NC(=O)c3ccccc3Cl)c2)c1,1.1,3.5,0.1,-3.3,24.0,0.6,.,.,.,.,.
CC1=NN(C(N)=S)C(=O)C1N=Nc1c(C)cc(C)cc1C (stereo not drawn),25.8,-8.2,0.5,1.4,15.5,4.1,.,.,.,.,.
COc1ccc(C(=O)Nc2ccc(N3CCCC3)cc2)cc1,-11.7,-4.1,2.3,-6.4,-11.7,-1.1,.,.,.,.,.
COc1cccc(-c2noc(-c3cccs3)n2)c1,0.7,87.7*,93.6*,11.1,92.3*,-0.1,41.3,94.7*,101.5*,87.7*,85.4*
CC1=C(C(=O)N2CCOCC2)CC(CC(=O)NCc2ccco2)C(=O)N1CCC1=CCCCC1 (stereo not drawn),12.1,.,.,.,.,3.7,.,.,.,.,.
O=C(CCC(=O)OCCCC(F)(F)C(F)(F)F)Nc1ccccc1,15.5,-0.4,99.3*,-6.5,-21.7,2.2,-2.1,-1.2,-6.1,-4.6,-3.8
Cc1ccnc(NC(=O)c2cccs2)c1,13.9,38.1,56.6*,37.5,54.2*,-3.3,50.6*,51.1*,83.9*,85.8*,61.5*
C/C(=N\NC(=O)c1cc(Br)ccc1O)c1ccccn1,-88.2,77.8*,55.5*,11.7,86.8*,0.4,40.6,84.8*,84.4*,91.4*,28.9
COc1ccccc1/C=C/c1nc2ccccc2c(=O)o1,-165.0,.,.,0.2,.,-2.2,.,.,.,.,.
CC(=O)Nc1nc2ccc(Br)cc2s1,13.2,56.2*,70.2*,1.9,80.1*,-3.0,71.6*,69.2*,91.5*,74.2*,58.9*
c1ccc(-c2cn3c(n2)-c2ccccc2C3)cc1,-41.8,96.0*,97.2*,28.4,96.4*,-1.1,98.9*,99.7*,102.7*,98.8*,96.7*
c1cncc(-c2noc(-c3ccc4ccccc4c3)n2)c1,-171.6,82.5*,90.8*,-1.9,89.6*,-3.4,55.5*,69.1*,94.3*,75.2*,18.6
Cc1cccn2c(=O)c(C(=O)NC3CC(C)CC(C)(C)C3)c(O)nc12 (stereo not drawn),-426.6,-5.2,5.2,-6.3,-11.8,1.7,.,.,.,.,.
NC(=S)Nc1cc2ccccc2c2ccccc12,-126.7,7.0,-7.2,3.2,9.3,-0.8,.,.,.,.,.
Cc1nn(-c2ccccc2)c(C)c1C(=O)OCc1ccc(C#N)cc1,7.3,-9.4,-4.8,-1.2,-28.9,0.9,.,.,.,.,.
SMILES,SENP8 block-1,SENP8 block-2,SENP7 inh,Platelet DG rel,SENP6 inh,SENP1 FRET inh,SENP8 conf,SENP6 confirm,SENP7 confirm,Casp3 select,Luc interf
Cc1ccc(Cl)cc1NC1=C/C(=N\S(=O)(=O)c2cccs2)c2ccccc2C1=O,84.6*,77.7*,75.7*,-2.3,75.3*,1.9,82.0*,95.5*,76.8*,85.4*,-0.3
CCn1ccc(C(=O)Nc2ccc3c(c2)CCC3)n1,10.1,24.8,59.4*,4.9,43.4,-0.5,44.4,45.0,81.0*,65.3*,56.6*
O=C(NC1(O)C(=O)c2ccccc2C1=O)c1c(Cl)cccc1Cl,97.3*,63.7*,60.3*,-2.6,64.6*,2.6,67.1*,85.9*,75.1*,9.0,5.8
N/C(=N\OC(=O)c1ccc(Cl)cc1)c1nonc1N,0.2,94.2*,99.5*,23.6,97.2*,3.4,98.0*,99.6*,103.1*,98.1*,95.3*
Cc1ccc(NC(=O)N2CCc3ccccc32)cc1,31.6,89.0*,93.7*,33.5,85.7*,1.5,91.4*,93.5*,100.7*,94.4*,93.7*
COc1cc(SC)ccc1C(=O)Nc1ccc(Br)cn1,3.8,82.3*,90.4*,13.5,90.2*,0.9,53.2*,75.7*,80.4*,77.4*,50.4*
O=C(OCCN1CCOCC1)c1ccc(Cl)cc1Cl,24.8,4.2,0.9,-2.9,6.1,1.5,.,.,.,.,.
CC(=O)Nc1ccc(/C=C2/Sc3ccccc3C2=O)cc1,-100.5,62.1*,93.6*,8.5,66.3*,-22.5,21.3,21.4,33.6,34.0,14.4
O=C(c1ccco1)N1CCN(C(=O)c2ccco2)CC1,3.7,.,.,.,.,1.9,.,.,.,.,.
CCOC(=O)COc1cc(OCC(=O)OCC)c2c3c(c(=O)oc2c1)CCCC3,-284.3,-7.6,-1.2,12.2,-25.9,-2.2,.,.,.,.,.
COc1cccc(NC(=O)Nc2nccc(C)n2)c1,0.9,30.7,54.5*,1.3,57.8*,3.3,30.4,31.9,70.7*,75.7*,34.5
Cc1ccnc2nc(C(=O)Nc3ccc4c(c3)OCO4)nn12,22.7,57.3*,-2.4,21.3,67.0*,0.2,35.7,63.4*,53.3*,90.5*,29.6
C[C@@H]1CCC2[C@](C)(CO)[C@@H](O)CC[C@]2(C)[C@@]12C[C@](CO)(CC(=O)O)CO2 (stereo partly drawn),22.3,7.8,0.6,0.2,9.1,0.4,.,.,.,.,.

# Bioassay records: PubChem BioAssay, several laboratories
